ChEMBL document CHEMBL1131058, “Studies on quinazolines and 1,2,4-benzothiadiazine 1,1-dioxides. 8.1, 2 synthesis and pharmacological evaluation of tricyclic fused quinazolines and 1,2,4-benzothiadiazine 1,1-dioxides as potential alpha1-adrenoceptor antagonists” (J Med Chem, 1998)
pKi: −log10 of the molar value.

Tests used:
[1] = target: T1, Adrenergic receptor alpha-2 (Rattus norvegicus, UniProt P22086+P19328+P22909); experiment: Displacement of clonidine from Alpha-2 adrenergic receptor in rat brain cortex; assay type: tissue-based
T1 sequence (P22086 whole entry): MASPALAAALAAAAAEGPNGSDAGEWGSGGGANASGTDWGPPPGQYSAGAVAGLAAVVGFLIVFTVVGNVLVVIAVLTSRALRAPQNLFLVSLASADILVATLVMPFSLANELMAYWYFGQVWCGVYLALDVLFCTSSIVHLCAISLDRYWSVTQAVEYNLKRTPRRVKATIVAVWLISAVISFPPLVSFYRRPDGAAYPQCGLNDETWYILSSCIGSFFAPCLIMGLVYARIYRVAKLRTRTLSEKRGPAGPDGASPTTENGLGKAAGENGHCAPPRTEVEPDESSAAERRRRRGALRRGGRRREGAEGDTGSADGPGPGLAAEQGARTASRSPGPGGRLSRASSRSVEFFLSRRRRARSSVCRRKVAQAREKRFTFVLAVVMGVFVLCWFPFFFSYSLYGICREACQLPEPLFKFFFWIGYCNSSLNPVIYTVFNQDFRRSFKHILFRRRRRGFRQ
T1 sequence (P19328 whole entry): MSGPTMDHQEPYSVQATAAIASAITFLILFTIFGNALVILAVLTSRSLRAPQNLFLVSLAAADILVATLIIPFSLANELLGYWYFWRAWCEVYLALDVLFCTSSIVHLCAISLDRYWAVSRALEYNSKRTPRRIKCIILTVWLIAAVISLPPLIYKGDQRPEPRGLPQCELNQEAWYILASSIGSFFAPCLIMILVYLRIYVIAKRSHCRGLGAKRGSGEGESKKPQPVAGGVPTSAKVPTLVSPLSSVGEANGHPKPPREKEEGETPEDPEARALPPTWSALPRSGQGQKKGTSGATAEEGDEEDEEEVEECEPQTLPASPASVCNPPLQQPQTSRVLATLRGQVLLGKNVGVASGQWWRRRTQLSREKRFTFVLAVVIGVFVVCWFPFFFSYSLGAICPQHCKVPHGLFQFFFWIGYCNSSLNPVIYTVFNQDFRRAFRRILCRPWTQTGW
T1 sequence (P22909 whole entry): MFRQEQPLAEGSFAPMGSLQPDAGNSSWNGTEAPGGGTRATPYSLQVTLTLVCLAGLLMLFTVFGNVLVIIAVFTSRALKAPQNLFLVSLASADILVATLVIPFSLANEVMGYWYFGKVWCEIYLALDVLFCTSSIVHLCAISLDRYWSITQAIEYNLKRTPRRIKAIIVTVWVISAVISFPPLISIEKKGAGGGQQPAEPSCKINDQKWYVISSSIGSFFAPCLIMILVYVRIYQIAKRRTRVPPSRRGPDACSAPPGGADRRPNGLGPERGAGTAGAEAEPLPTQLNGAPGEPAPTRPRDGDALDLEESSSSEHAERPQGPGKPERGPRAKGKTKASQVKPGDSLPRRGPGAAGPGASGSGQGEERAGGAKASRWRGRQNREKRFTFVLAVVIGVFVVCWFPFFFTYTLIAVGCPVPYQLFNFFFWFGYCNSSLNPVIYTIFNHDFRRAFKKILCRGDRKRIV
In short: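 α2 competition binding run in triplicate with 1 nM [³H]clonidine plus 10 mM MgCl₂ in Tris pH 7.4, 30 min at room temperature. Test compounds at 1-100 µM. Nonspecific binding defined with 10 µM clonidine. Membranes collected on GF/B filters and washed twice with cold Tris. Protein 300-400 µg per assay. Ki given as mean ± SEM of 3-6 experiments.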

[2] = target: Serotonin 2 (5-HT2) receptor (Rattus norvegicus, UniProt P30994+P08909+P14842); experiment: Compound is evaluated for binding affinity towards 5-hydroxytryptamine 2 receptor using [3H]ketanserin in rat brain; assay type: tissue-based
In short: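 Contract radioligand competition binding. Sources: 5-HT1 and 5-HT1A in rat brain cortex; 5-HT2 and σ2 in rat brain; σ in guinea pig brain; D2, rhD2 and rhD3 in CHO cells with [³H]spiperone; H1 in guinea pig lung with [³H]pyrilamine. Inhibition constants reported; no constant given where inhibition at 10 µM was below 50%.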

[3] = target: Sodium channel alpha subunits; brain (Types I, II, III) (Rattus norvegicus, UniProt P04775+P04774+P08104); experiment: Displacement of [3H]batrachotoxin from rat brain sodium channel; assay type: tissue-based
In short: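 Radioligand competition binding was done by an outside contract lab (Pan Lab). Inhibition constants (Ki) were derived from displacement of the stated tritiated ligand. Each compound was tested at 10 µM. Where inhibition at that concentration stayed below 50%, no Ki was reported.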

[4] = target: Histamine H1 receptor (Cavia porcellus) (UniProt P31389); experiment: Compound is evaluated for binding affinity towards Histamine H1 receptor using [3H]pyrilamine in guinea pig lung at 10 uM; assay type: tissue-based
In short: (§1)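 Single-concentration screen at 10 µM in contract radioligand binding assays. Records whether inhibition of specific radioligand binding stayed below 50%.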

D(2) dopamine receptor [5] = target: T2, D(2) dopamine receptor (Homo sapiens, UniProt P14416); experiment: Compound is evaluated for binding affinity towards recombinant human Dopamine receptor D2 using [3H]spiperone in CHO cells at 10 uM; assay type: cell-based; in short: as §1
[6] = target: 5-hydroxytryptamine receptor 1A (Rattus norvegicus) (UniProt P19327); experiment: Compound is evaluated for binding affinity towards 5-hydroxytryptamine 1A receptor using [3H]-8-OH- -DPAT in rat brain cortex at 10 uM; assay type: tissue-based; in short: as §1
D(3) dopamine receptor = D(3) dopamine receptor (Homo sapiens, UniProt P35462); experiment: Compound is evaluated for binding affinity towards recombinant human Dopamine receptor D3 using [3H]spiperone in CHO cells at 10 uM; assay type: cell-based; in short: as §1
[7] = target: T3, Alpha-2B adrenergic receptor (Homo sapiens, UniProt P18089); experiment: Compound is evaluated for binding affinity towards Alpha-2B adrenergic receptor using [3H]yohimbine
T3 sequence (P18089 whole entry): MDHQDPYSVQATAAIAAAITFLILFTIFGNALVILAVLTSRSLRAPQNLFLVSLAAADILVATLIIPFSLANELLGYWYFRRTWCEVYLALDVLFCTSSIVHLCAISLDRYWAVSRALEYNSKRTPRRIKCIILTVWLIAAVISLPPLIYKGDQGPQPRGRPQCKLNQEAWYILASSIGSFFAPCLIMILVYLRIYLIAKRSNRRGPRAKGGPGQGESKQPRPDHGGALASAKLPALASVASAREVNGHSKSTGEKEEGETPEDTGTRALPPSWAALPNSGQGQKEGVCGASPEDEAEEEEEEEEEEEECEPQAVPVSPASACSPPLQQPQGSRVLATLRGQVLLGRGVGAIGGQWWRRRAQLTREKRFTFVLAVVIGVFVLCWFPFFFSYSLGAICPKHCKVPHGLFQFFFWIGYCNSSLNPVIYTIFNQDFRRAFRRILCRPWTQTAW

D(2) dopamine receptor [8] = target: T2, D(2) dopamine receptor; experiment: Compound is evaluated for binding affinity towards Dopamine receptor D2 using [3H]spiperone in CHO cells at 10 uM; assay type: cell-based

Chain of D(3) dopamine receptor (P35462 whole entry): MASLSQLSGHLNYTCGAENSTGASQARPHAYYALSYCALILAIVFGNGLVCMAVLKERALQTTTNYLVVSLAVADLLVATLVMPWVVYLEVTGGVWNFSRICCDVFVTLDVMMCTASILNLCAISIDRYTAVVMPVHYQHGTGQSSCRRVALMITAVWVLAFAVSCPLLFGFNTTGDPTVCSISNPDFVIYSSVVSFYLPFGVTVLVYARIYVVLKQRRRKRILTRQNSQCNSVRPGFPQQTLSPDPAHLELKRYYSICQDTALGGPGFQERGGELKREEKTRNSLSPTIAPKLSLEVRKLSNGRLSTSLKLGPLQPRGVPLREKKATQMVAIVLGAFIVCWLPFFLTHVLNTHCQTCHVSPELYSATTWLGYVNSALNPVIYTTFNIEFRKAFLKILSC
T2 sequence (P14416 whole entry): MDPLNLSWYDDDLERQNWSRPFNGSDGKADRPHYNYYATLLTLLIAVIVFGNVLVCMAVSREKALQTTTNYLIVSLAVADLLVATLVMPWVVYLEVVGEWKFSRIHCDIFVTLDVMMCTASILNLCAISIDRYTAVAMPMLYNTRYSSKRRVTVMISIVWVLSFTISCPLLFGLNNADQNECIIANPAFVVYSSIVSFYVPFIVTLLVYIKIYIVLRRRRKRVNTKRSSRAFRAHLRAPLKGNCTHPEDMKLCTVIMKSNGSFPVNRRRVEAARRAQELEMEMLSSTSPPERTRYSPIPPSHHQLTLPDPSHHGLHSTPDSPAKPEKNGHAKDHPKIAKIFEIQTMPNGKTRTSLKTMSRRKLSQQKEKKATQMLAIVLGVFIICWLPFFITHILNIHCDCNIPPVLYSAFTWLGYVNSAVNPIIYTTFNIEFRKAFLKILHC
Chain of Histamine H1 receptor (Cavia porcellus) (P31389 whole entry): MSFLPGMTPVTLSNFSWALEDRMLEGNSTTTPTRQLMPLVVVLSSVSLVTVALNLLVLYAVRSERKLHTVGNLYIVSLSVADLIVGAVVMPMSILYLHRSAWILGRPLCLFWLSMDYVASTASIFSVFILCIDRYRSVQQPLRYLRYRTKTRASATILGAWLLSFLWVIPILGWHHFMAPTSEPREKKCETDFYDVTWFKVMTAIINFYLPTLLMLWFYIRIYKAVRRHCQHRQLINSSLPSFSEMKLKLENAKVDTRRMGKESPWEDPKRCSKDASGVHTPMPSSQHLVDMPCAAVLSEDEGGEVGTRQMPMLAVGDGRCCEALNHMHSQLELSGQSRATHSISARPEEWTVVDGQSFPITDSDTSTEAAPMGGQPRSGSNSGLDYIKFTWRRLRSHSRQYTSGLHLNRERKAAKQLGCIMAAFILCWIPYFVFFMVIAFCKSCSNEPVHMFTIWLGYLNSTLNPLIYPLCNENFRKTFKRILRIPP
Chain of 5-hydroxytryptamine receptor 1A (Rattus norvegicus) (P19327 whole entry): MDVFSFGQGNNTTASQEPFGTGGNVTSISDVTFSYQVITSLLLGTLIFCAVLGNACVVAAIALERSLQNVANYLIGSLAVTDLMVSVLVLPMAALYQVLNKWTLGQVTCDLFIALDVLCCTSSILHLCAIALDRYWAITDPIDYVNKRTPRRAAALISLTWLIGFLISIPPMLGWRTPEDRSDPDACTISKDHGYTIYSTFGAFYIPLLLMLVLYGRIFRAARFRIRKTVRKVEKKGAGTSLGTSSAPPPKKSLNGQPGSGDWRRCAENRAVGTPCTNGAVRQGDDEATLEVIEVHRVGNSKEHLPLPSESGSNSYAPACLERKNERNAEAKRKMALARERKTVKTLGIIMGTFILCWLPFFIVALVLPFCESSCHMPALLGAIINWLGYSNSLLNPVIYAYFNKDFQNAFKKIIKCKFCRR

Structure (SMILES)	Ki [1]	Ki [2]	Ki [3]	inhibition [4]	inhibition (D(2) dopamine receptor [5])	inhibition [6]	inhibition (D(3) dopamine receptor)	pKi [7]	inhibition (D(2) dopamine receptor [8])
Oc1nc2ccccc2c2ncc(CN3CCN(c4ccccc4Cl)CC3)n12	2720 nM	114 nM	2460 nM	< 50%	< 50%	< 50%	< 50%		
COc1ccccc1N1CCN(C[C@H]2CN=C3c4ccccc4N=C(SC)N32)CC1								6.42	
COc1ccccc1N1CCN(Cc2cn3c(O)nc4ccccc4c3n2)CC1	6760 nM	3580 nM	4810 nM	< 50%	< 50%	< 50%	< 50%		< 50%
COc1ccccc1N1CCN(C[C@@H]2CN=C3c4ccccc4NC(=O)N32)CC1								5.03	
COc1ccccc1N1CCN(Cc2cnc3c4ccccc4nc(O)n23)CC1	7830 nM	514 nM	5380 nM	< 50%	< 50%		< 50%		< 50%
COc1ccccc1N1CCN(CC2CN=C3c4ccccc4N=C(SC)N32)CC1 (stereo unspecified)		168 nM	404 nM						
COc1ccccc1N1CCN(C[C@H]2CN=C3c4ccccc4NC(=O)N32)CC1								6.94	
COc1ccccc1N1CCN(CC2CN3C(=O)Nc4ccccc4C3=N2)CC1 (stereo unspecified)		369 nM			< 50%			6.60	< 50%
